In the array DNA melting data of Ke et al. (doi:10.1101/2024.01.08.574731):

Experiments:
[1] = folding enthalpy; higher = less favourable; fluorescence melt of hairpins on a sequencing array, two-state fit; conditions: sodium 0.088 M
Outline: (§1)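 Melting temperature and folding enthalpy were obtained by bootstrapped two-state fitting. Fits used Cy3 fluorescence of library hairpins with annealed Cy3 and quencher oligos on a sequenced MiSeq flow cell, imaged in 50 mM Na-HEPES pH 8.0, 25 mM NaCl in 2.5 °C steps up to 60 °C and normalised to pre-quench Cy3 and control constructs. Four replicates were combined by inverse-variance weighting, and fitted temperatures were raised by 9.35 °C to match UV melts.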

[2] = melting temperature; fluorescence melt of hairpins on a sequencing array, two-state fit, raised by 9.35 °C to match UV melts; conditions: sodium 0.088 M
Outline: as §1

GCGAGACGAAAGTCCCGC (((.(((....))).)))
folding enthalpy [1]: -35.6 kcal/mol
Tm [2]: 59 °C

GTCAAGCGAAAGCTAGAC (((.(((....))).)))
folding enthalpy [1]: -25.6 kcal/mol
Tm [2]: 52.8 °C

GGTAACCGAAAGGTCACC (((.(((....))).)))
folding enthalpy [1]: -25 kcal/mol
Tm [2]: 48.2 °C

GGTAAAGAAATTTACC ((((((....))))))
folding enthalpy [1]: -26 kcal/mol
Tm [2]: 40.1 °C

GGCCATGGAAACACAGCC (((..((....))..)))
folding enthalpy [1]: -13.5 kcal/mol
Tm [2]: 27.6 °C

GTTACCGAAAGGTTAAC ((((((....))).)))
folding enthalpy [1]: -15.4 kcal/mol
Tm [2]: 41.9 °C

GCATGCACGAAAGTGTGC (((..(((....))))))
folding enthalpy [1]: -13.3 kcal/mol
Tm [2]: 42.5 °C

GATCTGGATTCAGATC ((((((....))))))
folding enthalpy [1]: -39.3 kcal/mol
Tm [2]: 48.6 °C

GCTTTCCGAAAGGAGAGC (((.(((....))).)))
folding enthalpy [1]: -38.7 kcal/mol
Tm [2]: 54.8 °C

GCAGTTTCGAAAGAATGC (((..(((....))))))
folding enthalpy [1]: -12.5 kcal/mol
Tm [2]: 25.8 °C

GAATGCGCGAAAGCGTTC (((..(((....))))))
folding enthalpy [1]: -8.39 kcal/mol
Tm [2]: 26.1 °C

GTACCGGGAAACCGGTAC (((((((....)))))))
folding enthalpy [1]: -29.2 kcal/mol
Tm [2]: 68.3 °C

GTCTACCGAAAGGTGGAC (((.(((....))).)))
folding enthalpy [1]: -41.5 kcal/mol
Tm [2]: 60.6 °C

GCGCTAGGAAACCAACGC (((.(.(....).).)))
folding enthalpy [1]: -10.5 kcal/mol
Tm [2]: 28.6 °C

GGCACCGGAAACGATGCC ((((.((....)).))))
folding enthalpy [1]: -43.2 kcal/mol
Tm [2]: 52.9 °C

GGCTCCGAAAGGAAGGCC ((((((....)))..)))
folding enthalpy [1]: -29.7 kcal/mol
Tm [2]: 52.6 °C

GTGGACGAAAGTCCTCAC ((((((....)))..)))
folding enthalpy [1]: -9.72 kcal/mol
Tm [2]: 38 °C

GGCACTGGAAACAGTGTC (.(((((....))))).)
folding enthalpy [1]: -37.8 kcal/mol
Tm [2]: 54.1 °C

GTTACTGGAAACGGTAAC (((((.(....).)))))
folding enthalpy [1]: -32.2 kcal/mol
Tm [2]: 43.9 °C

GCGGATGGAAACATCCAC (.(((((....))))).)
folding enthalpy [1]: -14.7 kcal/mol
Tm [2]: 45.3 °C

GCTTACGGAAACATAAGC (((((.(....).)))))
folding enthalpy [1]: -21.6 kcal/mol
Tm [2]: 35.1 °C

GCCAATGGAAACATTAGC ((.((((....)))).))
folding enthalpy [1]: -17.4 kcal/mol
Tm [2]: 32.1 °C

GATCCTGGAAACAGAATC (((.(((....))).)))
folding enthalpy [1]: -16.8 kcal/mol
Tm [2]: 30.1 °C

GCGATTCGAAAGAACGC (((.(((....))))))
folding enthalpy [1]: -30.2 kcal/mol
Tm [2]: 52.8 °C

GTCATCGGAAACGATGGC (.(((((....))))).)
folding enthalpy [1]: -28.1 kcal/mol
Tm [2]: 56.2 °C

GCGTCCGAAAGGATTCGC ((((((....)))..)))
folding enthalpy [1]: -26.9 kcal/mol
Tm [2]: 47.1 °C

GAACCAGGAAACTGATTC (((.(((....))).)))
folding enthalpy [1]: -20.5 kcal/mol
Tm [2]: 32.3 °C

GATCCAGCGTGGATC ((((((...))))))
folding enthalpy [1]: -27.4 kcal/mol
Tm [2]: 50.5 °C

GACAGTGAAAACTGTC ((((((....))))))
folding enthalpy [1]: -28.6 kcal/mol
Tm [2]: 56.4 °C

GCGTCATCGAAAGATCGC (((..(((....))))))
folding enthalpy [1]: -24.4 kcal/mol
Tm [2]: 44 °C

GCGAGTCGAAAGACACGC (((.(((....))).)))
folding enthalpy [1]: -38.4 kcal/mol
Tm [2]: 66.6 °C

AACTCGAAAGAGTT (((((....)))))
folding enthalpy [1]: -17.7 kcal/mol
Tm [2]: 50.7 °C

GCTAGAGGAAACTCTAAC (.(((((....))))).)
folding enthalpy [1]: -9.45 kcal/mol
Tm [2]: 24.8 °C

GGGGGAGGAAACTCCCTC (.(((((....))))).)
folding enthalpy [1]: -19.3 kcal/mol
Tm [2]: 54.6 °C

GCGGATGCGAAAGCACGC (((..(((....))))))
folding enthalpy [1]: -15.8 kcal/mol
Tm [2]: 56.6 °C
